Assay [1] concerns HGC-27. As to the kind of experiment: Induction of apoptosis in human HGC-27 cells assessed as total apoptotic cells level at 5 uM incubated for 24 hrs by propidium iode and annexin V-FITC staining based flow cytometry. The class given is functional.
Assay [2] deals with HepG2. The assay is described as follows: Antiproliferative activity against human HepG2 cells assessed as cell growth inhibition after 72 hrs by MTT assay. Type of assay: functional, cell-based. The settings on record: HepG2, 72 h. The method in brief: (§1)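 Log-phase cells were seeded at 5 × 10³ per well and attached 24 h. HT-29 and GES-1 were grown in DMEM-based medium, A549/HepG2/HGC-27 in RPMI-1640, HUVEC in ECM with ECGS; all media had 10% FBS. Cells were exposed to graded compound concentrations for 72 h at 37 °C. MTT (5 mg/mL stock) was added for 4 h, formazan dissolved in DMSO, and A490 read. IC50 was obtained by nonlinear sigmoidal regression; mean ± S.E. of three experiments.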

The subject of assay [3] is HGC-27. As to the kind of experiment: Antiproliferative activity against human HGC-27 cells assessed as cell growth inhibition after 72 hrs by MTT assay. The class given is functional, cell-based. As to conditions: HGC-27, 72 h. The method in brief: as §1
Assay [4] relates to HUVEC. As to the kind of experiment: Cytotoxicity against human HUVEC cells assessed as inhibition of cell growth incubated for 72 hrs by MTT assay. Type of assay: cell-based. The method in brief: as §1
Assay [5] concerns HGC-27. As to the kind of experiment: Induction of apoptosis in human HGC-27 cells assessed as early apoptotic cells level at 5 uM incubated for 24 hrs by propidium iode and annexin V-FITC staining based flow cytometry (reference value: 1.48%). Type of assay: functional.
Assay [6] relates to HGC-27. As to the kind of experiment: Induction of apoptosis in human HGC-27 cells assessed as late apoptotic cells level at 5 uM incubated for 24 hrs by propidium iode and annexin V-FITC staining based flow cytometry (reference value: 0.86%). The class given is functional.
In assay [7] the test system is A549. The assay is described as follows: Antiproliferative activity against human A549 cells assessed as cell growth inhibition after 72 hrs by MTT assay. Type of assay: functional, cell-based. As to conditions: A549, 72 h. The method in brief: as §1
Assay [8] concerns GES1. As to the kind of experiment: Cytotoxicity against human GES-1 cells assessed as inhibition of cell growth incubated for 72 hrs by MTT assay. The settings on record: GES1, 72 h. Type of assay: cell-based. An outline of the steps:
as §1

Assay [9] concerns HGC-27. The assay is described as follows: Induction of apoptosis in human HGC-27 cells assessed as viable cells level at 5 uM incubated for 24 hrs by propidium iode and annexin V-FITC staining based flow cytometry (reference value: 96.0%). The class given is functional.
Assay [10] has as its system HT-29. The assay is described as follows: Antiproliferative activity against human HT-29 cells assessed as cell growth inhibition after 72 hrs by MTT assay. Type of assay: functional, cell-based. As to conditions: HT-29, 72 h. The method in brief:
as §1

For assay [11], the system named is HGC-27. As to the kind of experiment: Induction of apoptosis in human HGC-27 cells assessed as necrotic cells level at 5 uM incubated for 24 hrs by propidium iode and annexin V-FITC staining based flow cytometry (reference value: 1.64%). The class given is functional.
For assay [12], the system named is HUVEC. The assay is described as follows: Antiangiogenic activity against HUVEC cells assessed as reduction in VEGF-induced tube formation tube formation incubated for 12 hrs by matrigel-based assay. Type of assay: functional, cell-based. The settings on record: Homo sapiens. The method in brief:
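HUVECs at 4 × 10⁵ cells/mL seeded on Matrigel that had been polymerized 1 h at 37 °C. Cells were stimulated with 20 ng/mL VEGF and treated with compound (1, 2.5, 5 and 10 μM) or 0.1% DMSO vehicle for 12 h at 37 °C. Tubes were imaged by inverted microscopy. Tube length, surface area and branch points were quantified as pixel area.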

Turning to `CNC(=O)c1cc(Oc2ccc(NC(=O)Nc3ccc(Cl)c(C(F)(F)F)c3)cc2)ccn1` [SORAFENIB], the Activity turned out to be 25.41% in assay [1]; 6.91% in assay [5]; 18.5% in [6]; 50.6% in [9]; 24% in [11]. The IC50 in assay [2] was found to be 6.18 µM; in assay [3], 5.22 µM; in [4], 8.33 µM; in assay [7], 5.13 µM; in assay [8], 9.59 µM; in assay [10] it was 5.57 µM. For the same molecule, the inhibition result in assay [12] is “Dose-Dependent Effect”.

(Values after ChEMBL document CHEMBL4819027, “Design, synthesis and biological evaluation of novel 2-(4-(1H-indazol-6-yl)-1H-pyrazol-1-yl)acetamide derivatives as potent VEGFR-2 inhibitors” (Eur J Med Chem, 2021).)
